According to PubChem BioAssay:
Active and inactive are the calls of the source.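 Rule for the calls, unless noted: active = inhibition above 20% together with a positive visual image hit; inconclusive = visual image hit but inhibition not above 20%; inactive = no visual image hit.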

How the values were obtained:
[1] = inhibitors of TNFa-induced NFkB p65 translocation, primary screen, imaging, HUVEC, MLSMR starter and 10KST1 sets (AID 438); details: HUVEC TNFa-induced p65 nuclear translocation; cell count: measured here: nuclei count (cytotoxicity indicator), at 2.08 µM; inhibition: at 2 µM, stronger effect = higher value, 0% TNFa-plus-vehicle, 100% no-TNFa wells;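 note: compound added about 3h40 before a 20 min TNFalpha stimulation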;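 for inhibition: signal is the nuclear over cytoplasmic p65 intensity ratio per well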
[2] = inhibitors of E-selectin induction by TNFa, primary screen, imaging, HUVEC, immunofluorescence, MLSMR starter and 10KST1 sets (AID 487;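 active = visually confirmed hit in the image check and inhibition above 20%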;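 for inhibition: signal is fraction of cell area covered by stained E-selectin grains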;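 for nuclei count: 100% = median nuclei count of all wells on the same plate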); details: HUVEC TNFalpha-induced E-selectin immunofluorescence imaging, at 2 µM; inhibition: stronger effect = higher value; nuclei count: measured here: cell number, toxicity
[3] = DUSP6 inhibitors restoring Erk phosphorylation by chemical complementation, primary imaging in DUSP6-transfected HeLa (AID 609;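 active = compounds giving at least 50% inhibition in the cell-based MKP-3 phosphatase rescue imaging test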;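 for inhibition: phospho-Erk level distribution per well compared with pooled transfected vehicle control wells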); details: HeLa MKP-3 transfected, phospho-Erk imaging KS statistic, at 10 µM, cells stimulated with TPA for 15 min
[4] = biological target: Dual specificity protein phosphatase 6 (Homo sapiens) (UniProt Q16828); experiment: as above; details: HeLa MKP-3 transfected, phospho-Erk imaging KS statistic; at 10 µM; stronger effect = higher value; cells stimulated with TPA for 15 min
[5] = biological target: Voltage-gated potassium channel subunit beta-2 (Rattus norvegicus) (UniProt P62483); experiment: KvBeta enzyme negative modulators, primary screen, biochemical, NADPH fluorescence (AID 622;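 active = fluorescence slope higher than the sample average by over 3 SD, cut at about -0.22 in these data, passing the limit was not always enough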;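 note: slope of raw intensity against log time taken from 70 to 1610 s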); details: recombinant KvBeta, 4-cyanobenzaldehyde reduction, at 10 µM, stronger effect = higher value
[6] = biological target: Voltage-gated potassium channel subunit beta-2 (Rattus norvegicus) (UniProt P62483); experiment: KvBeta positive modulators, primary screen, biochemical, NADPH fluorescence (AID 623;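 active = NADPH fluorescence slope more negative than the mean of all samples by about 3 SD, 99.7% confidence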;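 note: fluorescence intensity change per second fitted from 20 to 320 s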); details: Recombinant KvBeta, NADPH fluorescence decrease slope, 10 min; at 10 µM; stronger effect = lower value
[7] = biological target: Muscarinic acetylcholine receptor M4 (Homo sapiens) (UniProt P08173); experiment: compounds altering M4/GIRK thallium flux, either direction, primary screen, M4 allosteric agonist project, cell-based, HEK293 M4/GIRK, BTC-AM (AID 625;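 active = fluorescence slope after compound addition differing from the mean of all tested samples at 99.7% confidence, mostly higher but some lower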;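 note: thallium influx through GIRK channels coupled to M4 in HEK293 cells with BTC-AM dye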); details: at 10 µM, actives lie on both sides
Method in brief: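 Material: M4/GIRK1/GIRK2 stable HEK293 cell line. Medium: pH 7.3 thallium assay buffer. Dosing: single compound concentration, 10 µM final. Schedule: 1 h dye loading, 2 min kinetic read. Measured by: kinetic fluorescence with BTC-AM dye. Read-out: post-addition slope, 15–24 s, of baseline-normalized fluorescence. Benchmarks: carbachol and DMSO controls.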

[8] = inhibitors of larval lipid processing in zebrafish, primary screen, whole organism, PED6 fluorescence, gall bladder and intestine (AID 686;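 active = a full or partial loss of lipid-probe fluorescence in the fish gall bladder, intestine or both, judged by eye; inactive = no fluorescence loss, or compound toxic to the fish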;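 note: larvae 5 to 7 days old with five fish per well; signal comes from phospholipase A2 cleavage of quenched PED6 carried via bile; overnight exposure to compound and PED6 before scoring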); details: Zebrafish larvae PED6 lipid processing, fluorescence scoring; screened at 20 µM (by protocol)
Method in brief: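 System: live zebrafish larvae aged 5-7 days, whole organism; measure: graded gall bladder and intestinal fluorescence inhibition per well; incubation: overnight exposure; reagent: ingested quenched lipid PED6 at 100 nM; signal: By-eye fluorescence microscopy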

[9] = inhibitors of Chlamydomonas gravitaxis, primary screen, whole organism, Chlamydomonas reinhardtii, WT vs cilia-less mutant, absorbance, 96-well (AID 463189;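 active = inhibition at or above 50% relative to wild type and mutant plate controls; inactive = inhibition below 50%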;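 note: 0% = wild type cc124 cells in DMSO and 100% = ciliumless bld1 mutant cells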); details: OD600 absorbance, 2 days, at 10 µM, stronger effect = higher value
[10] = measured here: cell density z-score
[11] = measured here: nuclear c-Myc green intensity z-score
[12] = measured here: nuclear pErk red intensity z-score, stronger effect = higher value

Sequence of Dual specificity protein phosphatase 6 (Homo sapiens) (Q16828 whole entry, looked up): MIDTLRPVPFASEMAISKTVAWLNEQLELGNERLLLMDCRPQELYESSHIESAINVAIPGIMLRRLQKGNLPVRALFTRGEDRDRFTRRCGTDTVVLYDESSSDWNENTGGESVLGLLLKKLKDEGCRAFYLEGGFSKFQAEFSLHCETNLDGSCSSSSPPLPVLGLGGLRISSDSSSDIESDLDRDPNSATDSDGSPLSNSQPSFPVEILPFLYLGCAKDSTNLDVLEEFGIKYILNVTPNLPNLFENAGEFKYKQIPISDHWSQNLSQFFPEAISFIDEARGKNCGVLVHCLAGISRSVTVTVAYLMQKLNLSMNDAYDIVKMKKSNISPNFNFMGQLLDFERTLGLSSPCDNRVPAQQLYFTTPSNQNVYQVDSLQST
Sequence of Muscarinic acetylcholine receptor M4 (Homo sapiens) (P08173 whole entry, looked up): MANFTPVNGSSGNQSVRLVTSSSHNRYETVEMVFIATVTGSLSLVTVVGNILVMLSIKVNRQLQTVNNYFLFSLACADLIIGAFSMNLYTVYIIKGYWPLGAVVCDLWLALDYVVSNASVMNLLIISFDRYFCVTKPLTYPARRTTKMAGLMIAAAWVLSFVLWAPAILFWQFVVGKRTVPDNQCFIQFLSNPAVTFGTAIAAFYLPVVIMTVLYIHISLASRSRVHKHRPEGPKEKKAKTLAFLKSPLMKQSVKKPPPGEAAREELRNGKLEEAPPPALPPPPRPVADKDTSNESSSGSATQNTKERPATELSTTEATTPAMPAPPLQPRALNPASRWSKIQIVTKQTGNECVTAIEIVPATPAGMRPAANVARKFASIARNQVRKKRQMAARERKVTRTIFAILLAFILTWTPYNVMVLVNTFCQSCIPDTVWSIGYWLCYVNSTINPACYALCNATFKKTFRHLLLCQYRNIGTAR
Sequence of Voltage-gated potassium channel subunit beta-2 (Rattus norvegicus) (P62483 whole entry, looked up): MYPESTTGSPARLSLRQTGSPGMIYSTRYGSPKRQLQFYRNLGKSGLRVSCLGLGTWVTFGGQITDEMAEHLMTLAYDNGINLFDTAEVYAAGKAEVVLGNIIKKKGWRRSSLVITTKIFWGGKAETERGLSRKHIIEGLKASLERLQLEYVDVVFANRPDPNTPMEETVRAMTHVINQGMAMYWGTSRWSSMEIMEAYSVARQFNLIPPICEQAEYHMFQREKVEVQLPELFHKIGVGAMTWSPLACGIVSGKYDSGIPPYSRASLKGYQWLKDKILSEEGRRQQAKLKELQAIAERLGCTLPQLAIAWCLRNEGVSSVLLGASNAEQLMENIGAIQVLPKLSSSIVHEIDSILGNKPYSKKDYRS

SMILES	cell count [1]	inhibition [1]	inhibition [2]	nuclei count [2]	z-score [3, 10]	z-score [3, 11]	z-score [3, 12]	inhibition [4]	fluorescence slope [5]	NADPH fluorescence slope [6]	fluorescence slope [7]	outcome [8]	inhibition [9]
Clc1ccc(-n2ncc3c(NCc4ccco4)ncnc32)cc1	582	-17.4% (inactive)	19.7% (inactive)	154%	0.502	-0.386	0.00112	19.4% (inactive)	-0.339 (inactive)	-2.6e-05 (inactive)	0.00727 (inactive)	inactive	45.5% (inactive)
Brc1ccc(-c2cnnc(N3CCCC3)n2)cc1	399	-2.1% (inactive)	-57.7% (inactive)	130%	-1.38	0.891	-0.195	-0.608% (inactive)	-0.415 (inactive)	-1.2e-05 (inactive)	0.005 (inactive)	inactive	42.9% (inactive)
N#Cc1c(N2CCCCC2)nc(N2CCCCC2)c2c1CCN(Cc1ccccc1)C2	606	-3.7% (inactive)	-146% (inactive)	154%	0.785	-0.814	0.622	-4.59% (inactive)	-0.431 (inactive)	-9.2e-05 (inactive)	0.0046 (inactive)	inactive	4.47% (inactive)
COC(=O)c1ccc(Cn2c(O)c(N=O)c3ccccc32)o1	485	2% (inactive)	-36.4% (inactive)	122%	-2.02	0.422	-1.72	7.42% (inactive)	-0.493 (inactive)	-7e-05 (inactive)	0.00432 (inactive)	inactive	-9.22% (inactive)
COc1cccc(C(=O)Nc2ccc(-c3nnc(-c4ccco4)o3)cc2)c1	684	6.3% (inactive)	25.7% (inactive)	158%	-0.186	0.958	-0.649	1.63% (inactive)	-0.476 (inactive)	-4.6e-05 (inactive)	0.00624 (inactive)	inactive	-6.98% (inactive)
Cc1cc(C)n(C2CCCCC2OC(=O)c2ccccc2)n1 (stereo not drawn)	526	-10% (inactive)	-95% (inactive)	129%	-0.506	0.334	-1.55	9.91% (inactive)	-0.381 (inactive)	2e-06 (inactive)	0.00464 (inactive)	inactive	-9.73% (inactive)
O=C(NCc1ccccc1)/C(=N\O)c1ccccc1	517	-5.4% (inactive)	3.5% (inactive)	157%	0.588	0.215	0.627	-1.98% (inactive)	-0.382 (inactive)	-1.6e-05 (inactive)	0.00503 (inactive)	inactive	-1.95% (inactive)
COc1ccc(C(=O)OC(C)CN2CCN(C)CC2)cc1OC (stereo not drawn)	386	2.6% (inactive)	-35.7% (inactive)	154%	-1.91	0.605	1.37	-11% (inactive)	-0.446 (inactive)	-9.4e-05 (inactive)	0.00501 (inactive)	inactive	21.4% (inactive)
CCCSc1nnc(NC(=O)Nc2ccc(F)cc2)s1	660	-13.9% (inactive)	-24% (inactive)	182%	0.28	-1.17	-0.511	20.2% (inactive)	-0.488 (inactive)	-6.8e-05 (inactive)	0.00807 (inactive)	inactive	6.75% (inactive)
CCc1nc(N2CCN(C(=O)c3ccccc3)CC2)c(C#N)c2c1COC(C)(C)C2	548	2% (inactive)	-77.4% (inactive)	113%	-0.584	0.135	0.894	3.42% (inactive)	-0.474 (inactive)	6.5e-05 (inactive)	0.00455 (inactive)	inactive	5.51% (inactive)
CC(C)(C)NC(=O)/C=N/O	637	-13.4% (inactive)	-71.6% (inactive)	166%	-0.0727	-0.26	0.222	1.63% (inactive)	-0.466 (inactive)	-3.8e-05 (inactive)	0.00655 (inactive)	inactive	25.5% (inactive)
Cc1ccc(N2C(=O)c3sc4nnc(C)c(=O)n4c3C2=O)cc1	637	1.3% (inactive)	-129% (inactive)	144%	0.278	1.58	-1.15	-7.86% (inactive)	-0.478 (inactive)	-4e-05 (inactive)	0.00581 (inactive)	inactive	2.4% (inactive)
Cc1ccc(-c2n[nH]c(=O)c3ccccc23)cc1S(=O)(=O)NCCN1CCOCC1	449	-1.8% (inactive)	-80.2% (inactive)	160%	-0.696	0.423	0.442	-3.95% (inactive)	-0.41 (inactive)	-4.4e-05 (inactive)	0.00462 (inactive)	inactive	19.7% (inactive)
CC(C)COc1ccc(C(=O)OCCN2CCOCC2)c(O)c1	551	-4.8% (inactive)	5.6% (inactive)	138%	0.333	-1.8	0.367	19.8% (inactive)	-0.366 (inactive)	-3.7e-07 (inactive)	0.00568 (inactive)	inactive	20.9% (inactive)
C=CCc1cccc(/C=N/n2cnnc2)c1O	534	-6.9% (inactive)	-121% (inactive)	136%	-0.238	0.5	-0.321	13.4% (inactive)	-0.446 (inactive)	-0.00012 (inactive)	0.00478 (inactive)	inactive	-8.96% (inactive)
O=C(O)C1CC(=O)n2c(nc3ccccc32)S1 (stereo not drawn)	608	-4.4% (inactive)	-24.7% (inactive)	119%	0.706	-1.47	-0.562	3.49% (inactive)	-0.47 (inactive)	-6e-05 (inactive)	0.00435 (inactive)	inactive	8.06% (inactive)
COc1cc(C(=O)Nc2ccc(O)cc2C(=O)O)ccc1OC(C)=O	645	3.6% (inactive)	31.5% (inactive)	95.3%	-0.0173	0.715	-0.436	5.35% (inactive)	-0.547 (inactive)	-6.2e-05 (inactive)	0.00561 (inactive)	inactive	13.9% (inactive)
COc1cccc(CNc2ncc(Br)cc2Br)c1O	474	-5.4% (inactive)	-263% (inactive)	170%	-1.34	0.935	2.04	-5.62% (inactive)	-0.439 (inactive)	-4.8e-05 (inactive)	0.0052 (inactive)	inactive	5.51% (inactive)
CCCNC1=C(C)C(=O)CC1	602	-0.5% (inactive)	-37.1% (inactive)	120%	-1.42	0.756	1.36	-0.233% (inactive)	-0.481 (inactive)	-4.1e-05 (inactive)	0.00471 (inactive)	inactive	3.26% (inactive)
OCCOCCNc1ncnc2c1cnn2-c1ccc(Cl)cc1	578	-11.9% (inactive)	-74.5% (inactive)	181%	0.588	-0.286	0.737	-4.59% (inactive)	-0.308 (inactive)	-2.8e-05 (inactive)	0.00585 (inactive)	inactive	26.1% (inactive)
COC(=O)c1ccc(C2/C(=C(\O)c3cccc(OC)c3)C(=O)C(=O)N2CCCN(C)C)cc1 (stereo not drawn)	632	-19.7% (inactive)	-82.8% (inactive)	145%	0.797	-1.05	-0.8	7.21% (inactive)	-0.524 (inactive)	-1.5e-05 (inactive)	0.006 (inactive)	inactive	20.5% (inactive)
